From ChEMBL document CHEMBL2331542, “Synthesis and in vitro antibacterial activity of quinolone/naphthyridone derivatives containing 3-alkoxyimino-4-(methyl)aminopiperidine scaffolds” (2013)
Values after ≈ are worked out from the molar mass of the structure shown.

What follows are compounds tested on Staphylococcus aureus (assay: Antibacterial activity against methicillin-sensitive Staphylococcus aureus isolate 12-6).
Assay type: functional
How it was run: (§1)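 MIC determined in vitro by a standard technique and defined as the lowest compound concentration giving complete inhibition of bacterial growth. The Gram-positive and Gram-negative panels were tested alongside gemifloxacin, levofloxacin and ciprofloxacin reference drugs.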
In the case of CNC1CCN(c2nc3c(cc2F)c(=O)c(C(=O)O)cn3-c2ccc(F)cc2F)C/C1=N\OC (stereo unspecified), the MIC is reported as 0.03 µg/mL (≈ 0.0631 µM).

What follows are compounds tested on Escherichia coli (assay: Antibacterial activity against Escherichia coli isolate 12-1).
Assay type: functional
How it was run: as §1
CNC1CCN(c2nc3c(cc2F)c(=O)c(C(=O)O)cn3-c2ccc(F)cc2F)C/C1=N\OC (stereo unspecified) was tested, and the MIC was 8 µg/mL (≈ 16.8 µM).

These compounds were tested on Streptococcus pneumoniae (assay: Antibacterial activity against Streptococcus pneumoniae isolate 12-5).
Assay type: functional
How it was run: as §1
For CNC1CCN(c2nc3c(cc2F)c(=O)c(C(=O)O)cn3-c2ccc(F)cc2F)C/C1=N\OC (stereo unspecified), the MIC was 0.06 µg/mL (≈ 0.126 µM).

Each compound was assayed on Escherichia coli (assay: Antibacterial activity against Escherichia coli isolate 12-4).
Assay type: functional
How it was run: as §1
In the case of CNC1CCN(c2nc3c(cc2F)c(=O)c(C(=O)O)cn3-c2ccc(F)cc2F)C/C1=N\OC (stereo unspecified), the MIC is reported as greater than 128 µg/mL.

Each compound was assayed on Klebsiella pneumoniae (assay: Antibacterial activity against extended-spectrum beta-lactamase-producing Klebsiella pneumoniae isolate 12-2).
Assay type: functional
How it was run: as §1
CNC1CCN(c2nc3c(cc2F)c(=O)c(C(=O)O)cn3-c2ccc(F)cc2F)C/C1=N\OC (stereo unspecified) gave an MIC of 32 µg/mL (≈ 67.3 µM).

These compounds were tested on Staphylococcus epidermidis (assay: Antibacterial activity against methicillin-sensitive Staphylococcus epidermidis isolate 12-2).
Assay type: functional
How it was run: as §1
For CNC1CCN(c2nc3c(cc2F)c(=O)c(C(=O)O)cn3-c2ccc(F)cc2F)C/C1=N\OC (stereo unspecified), the MIC was 0.5 µg/mL (≈ 1.05 µM).

The compounds below were run on Staphylococcus aureus (assay: Antibacterial activity against methicillin-resistant Staphylococcus aureus isolate 12-3).
Assay type: functional
How it was run: (§2)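 MIC determined in vitro by standard techniques, defined as the lowest compound concentration giving complete inhibition of bacterial growth. Gemifloxacin, levofloxacin and ciprofloxacin were tested alongside as reference drugs.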
For CNC1CCN(c2nc3c(cc2F)c(=O)c(C(=O)O)cn3-c2ccc(F)cc2F)C/C1=N\OC (stereo unspecified), the MIC was 0.03 µg/mL (≈ 0.0631 µM).

Each compound was assayed on Staphylococcus aureus (assay: Antibacterial activity against methicillin-sensitive Staphylococcus aureus isolate 12-7).
Assay type: functional
How it was run: as §1
In the case of CNC1CCN(c2nc3c(cc2F)c(=O)c(C(=O)O)cn3-c2ccc(F)cc2F)C/C1=N\OC (stereo unspecified), the MIC is reported as 0.06 µg/mL (≈ 0.126 µM).

The compounds below were run on Klebsiella pneumoniae (assay: Antibacterial activity against extended-spectrum beta-lactamase-producing Klebsiella pneumoniae isolate 12-4).
Assay type: functional
How it was run: as §1
Work on CNC1CCN(c2nc3c(cc2F)c(=O)c(C(=O)O)cn3-c2ccc(F)cc2F)C/C1=N\OC (stereo unspecified) yielded an MIC of 1 µg/mL (≈ 2.1 µM).

The compounds below were run on Streptococcus pneumoniae (assay: Antibacterial activity against Streptococcus pneumoniae isolate 12-2).
Assay type: functional
How it was run: as §1
Work on CNC1CCN(c2nc3c(cc2F)c(=O)c(C(=O)O)cn3-c2ccc(F)cc2F)C/C1=N\OC (stereo unspecified) yielded an MIC of 0.06 µg/mL (≈ 0.126 µM).

Each compound was assayed on Staphylococcus aureus (assay: Antibacterial activity against methicillin-resistant Staphylococcus aureus isolate 12-15).
Assay type: functional
How it was run: as §2
With CNC1CCN(c2nc3c(cc2F)c(=O)c(C(=O)O)cn3-c2ccc(F)cc2F)C/C1=N\OC (stereo unspecified) the MIC was 0.03 µg/mL (≈ 0.0631 µM).

Each compound was assayed on Staphylococcus epidermidis (assay: Antibacterial activity against methicillin-sensitive Staphylococcus epidermidis isolate 12-3).
Assay type: functional
How it was run: as §1
For CNC1CCN(c2nc3c(cc2F)c(=O)c(C(=O)O)cn3-c2ccc(F)cc2F)C/C1=N\OC (stereo unspecified), the MIC was 0.125 µg/mL (≈ 0.263 µM).

The compounds below were run on Staphylococcus aureus (assay: Antibacterial activity against methicillin-resistant Staphylococcus aureus isolate 12-13).
Assay type: functional
How it was run: as §2
With CNC1CCN(c2nc3c(cc2F)c(=O)c(C(=O)O)cn3-c2ccc(F)cc2F)C/C1=N\OC (stereo unspecified) the MIC was 0.03 µg/mL (≈ 0.0631 µM).

Each compound was assayed on Klebsiella pneumoniae (assay: Antibacterial activity against extended-spectrum beta-lactamase-producing Klebsiella pneumoniae isolate 12-1).
Assay type: functional
How it was run: as §1
Work on CNC1CCN(c2nc3c(cc2F)c(=O)c(C(=O)O)cn3-c2ccc(F)cc2F)C/C1=N\OC (stereo unspecified) yielded an MIC of 64 µg/mL (≈ 135 µM).

These compounds were tested on Staphylococcus epidermidis (assay: Antibacterial activity against methicillin-sensitive Staphylococcus epidermidis isolate 12-1).
Assay type: functional
How it was run: as §1
In the case of CNC1CCN(c2nc3c(cc2F)c(=O)c(C(=O)O)cn3-c2ccc(F)cc2F)C/C1=N\OC (stereo unspecified), the MIC is reported as 0.125 µg/mL (≈ 0.263 µM).

Each compound was assayed on Staphylococcus aureus (assay: Antibacterial activity against methicillin-sensitive Staphylococcus aureus isolate 12-10).
Assay type: functional
How it was run: as §1
In the case of CNC1CCN(c2nc3c(cc2F)c(=O)c(C(=O)O)cn3-c2ccc(F)cc2F)C/C1=N\OC (stereo unspecified), the MIC is reported as 0.03 µg/mL (≈ 0.0631 µM).

Each compound was assayed on Escherichia coli (assay: Antibacterial activity against extended-spectrum beta-lactamase-producing Escherichia coli isolate 12-1).
Assay type: functional
How it was run: as §1
With CNC1CCN(c2nc3c(cc2F)c(=O)c(C(=O)O)cn3-c2ccc(F)cc2F)C/C1=N\OC (stereo unspecified) the MIC was greater than 128 µg/mL.

These compounds were tested on Escherichia coli (assay: Antibacterial activity against Escherichia coli ATCC 25922).
Assay type: functional
How it was run: as §1
CNC1CCN(c2nc3c(cc2F)c(=O)c(C(=O)O)cn3-c2ccc(F)cc2F)C/C1=N\OC (stereo unspecified) gave an MIC of 0.125 µg/mL (≈ 0.263 µM).

What follows are compounds tested on Staphylococcus epidermidis (assay: Antibacterial activity against methicillin-resistant Staphylococcus epidermidis isolate 12-33).
Assay type: functional
How it was run: as §2
Compound CNC1CCN(c2nc3c(cc2F)c(=O)c(C(=O)O)cn3-c2ccc(F)cc2F)C/C1=N\OC (stereo unspecified) has an MIC of 0.015 µg/mL (≈ 0.0316 µM).

These compounds were tested on Escherichia coli (assay: Antibacterial activity against extended-spectrum beta-lactamase-producing Escherichia coli isolate 12-2).
Assay type: functional
How it was run: as §1
Compound CNC1CCN(c2nc3c(cc2F)c(=O)c(C(=O)O)cn3-c2ccc(F)cc2F)C/C1=N\OC (stereo unspecified) has an MIC greater than 128 µg/mL.

The compounds below were run on Escherichia coli (assay: Antibacterial activity against extended-spectrum beta-lactamase-producing Escherichia coli isolate 12-4).
Assay type: functional
How it was run: as §1
CNC1CCN(c2nc3c(cc2F)c(=O)c(C(=O)O)cn3-c2ccc(F)cc2F)C/C1=N\OC (stereo unspecified) was tested, and the MIC was 32 µg/mL (≈ 67.3 µM).

These compounds were tested on Pseudomonas aeruginosa (assay: Antibacterial activity against Pseudomonas aeruginosa isolate 12-2).
Assay type: functional
How it was run: as §1
CNC1CCN(c2nc3c(cc2F)c(=O)c(C(=O)O)cn3-c2ccc(F)cc2F)C/C1=N\OC (stereo unspecified) showed an MIC of 8 µg/mL (≈ 16.8 µM).

These compounds were tested on Klebsiella pneumoniae (assay: Antibacterial activity against Klebsiella pneumoniae isolate 12-1).
Assay type: functional
How it was run: as §1
Compound CNC1CCN(c2nc3c(cc2F)c(=O)c(C(=O)O)cn3-c2ccc(F)cc2F)C/C1=N\OC (stereo unspecified) has an MIC of 1 µg/mL (≈ 2.1 µM).

What follows are compounds tested on Klebsiella pneumoniae (assay: Antibacterial activity against Klebsiella pneumoniae isolate 12-2).
Assay type: functional
How it was run: as §1
With CNC1CCN(c2nc3c(cc2F)c(=O)c(C(=O)O)cn3-c2ccc(F)cc2F)C/C1=N\OC (stereo unspecified) the MIC was 1 µg/mL (≈ 2.1 µM).

The compounds below were run on Klebsiella pneumoniae (assay: Antibacterial activity against Klebsiella pneumoniae isolate 12-4).
Assay type: functional
How it was run: as §1
With CNC1CCN(c2nc3c(cc2F)c(=O)c(C(=O)O)cn3-c2ccc(F)cc2F)C/C1=N\OC (stereo unspecified) the MIC was 1 µg/mL (≈ 2.1 µM).

Each compound was assayed on Staphylococcus epidermidis (assay: Antibacterial activity against methicillin-resistant Staphylococcus epidermidis isolate 12-35).
Assay type: functional
How it was run: as §2
CNC1CCN(c2nc3c(cc2F)c(=O)c(C(=O)O)cn3-c2ccc(F)cc2F)C/C1=N\OC (stereo unspecified) showed an MIC of 0.015 µg/mL (≈ 0.0316 µM).

These compounds were tested on Pseudomonas aeruginosa (assay: Antibacterial activity against Pseudomonas aeruginosa isolate 12-1).
Assay type: functional
How it was run: as §1
CNC1CCN(c2nc3c(cc2F)c(=O)c(C(=O)O)cn3-c2ccc(F)cc2F)C/C1=N\OC (stereo unspecified) was tested, and the MIC was 4 µg/mL (≈ 8.41 µM).

Each compound was assayed on Staphylococcus epidermidis (assay: Antibacterial activity against methicillin-resistant Staphylococcus epidermidis isolate 12-5).
Assay type: functional
How it was run: as §2
Work on CNC1CCN(c2nc3c(cc2F)c(=O)c(C(=O)O)cn3-c2ccc(F)cc2F)C/C1=N\OC (stereo unspecified) yielded an MIC of 0.015 µg/mL (≈ 0.0316 µM).

These compounds were tested on Escherichia coli (assay: Antibacterial activity against Escherichia coli isolate 12-5).
Assay type: functional
How it was run: as §1
CNC1CCN(c2nc3c(cc2F)c(=O)c(C(=O)O)cn3-c2ccc(F)cc2F)C/C1=N\OC (stereo unspecified) was tested, and the MIC was greater than 128 µg/mL.

The compounds below were run on Pseudomonas aeruginosa (assay: Antibacterial activity against Pseudomonas aeruginosa ATCC 27853).
Assay type: functional
How it was run: as §1
CNC1CCN(c2nc3c(cc2F)c(=O)c(C(=O)O)cn3-c2ccc(F)cc2F)C/C1=N\OC (stereo unspecified) was tested, and the MIC was 8 µg/mL (≈ 16.8 µM).

Each compound was assayed on Staphylococcus aureus (assay: Antibacterial activity against Staphylococcus aureus […]).
Assay type: functional
How it was run: as §1
For CNC1CCN(c2nc3c(cc2F)c(=O)c(C(=O)O)cn3-c2ccc(F)cc2F)C/C1=N\OC (stereo unspecified), the MIC was 0.125 µg/mL (≈ 0.263 µM).
